Measurements: ChEMBL document CHEMBL2203081 (Bioorg Med Chem Lett, 2012)
Calls of active or inactive are those of the source. No cut-off for these calls is given here.

Experiments:
[1] = target: Insulin receptor-related protein (Homo sapiens) (UniProt P14616); assay: Inhibition of INSRR assessed as residual activity at 10 uM relative to control
[2] = target: BMP-2-inducible protein kinase (Homo sapiens) (UniProt Q9NSY1); assay: Inhibition of BIKE assessed as residual activity at 10 uM relative to control
[3] = target: Ephrin type-B receptor 4 (Homo sapiens) (UniProt P54760); assay: Inhibition of EPH-B4 assessed as residual activity at 1 uM
Procedure, shortened: (§1)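 Standard radioactivity-based enzymatic kinase assays on a 131-kinase panel run by the Dundee profiling service; residual kinase activity recorded.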

[4] = target: Calcium/calmodulin-dependent protein kinase kinase 2 (Homo sapiens) (UniProt Q96RR4); assay: Inhibition of CAMKKb assessed as residual activity at 1 uM
[5] = target: Death-associated protein kinase 1 (Homo sapiens) (UniProt P53355); assay: Inhibition of DAPK1 assessed as residual activity at 10 uM relative to control
Procedure, shortened: (§2)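 Competition kinase-binding assay (KINOMEscan) across a non-redundant panel of 329 kinases beyond the radiometric panel; residual binding expressed relative to control.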

[6] = target: Protein kinase C iota type (Homo sapiens) (UniProt P41743); assay: Inhibition of PRKCI assessed as residual activity at 10 uM relative to control
[7] = tested on: Epidermal growth factor receptor (Homo sapiens), P00533 [L861Q]; assay: Inhibition of EGFR L861Q mutant assessed as residual activity at 10 uM relative to control; assay type: protein assay; procedure, shortened: as §2
[8] = target: Ribosomal protein S6 kinase alpha-1 (Homo sapiens) (UniProt Q15418); assay: Inhibition of RSK1 assessed as residual activity at 1 uM
Mus musculus [9] = assay: Oral bioavailability in Swiss albino mouse at 10 mg/kg; assay type: ADME, organism-based; conditions: in vivo
[10] = target: Tyrosine-protein kinase Lck (Homo sapiens) (UniProt P06239); assay: Inhibition of Lck assessed as residual activity at 1 uM
[11] = target: Leucine-rich repeat serine/threonine-protein kinase 2 (Homo sapiens) (UniProt Q5S007); conditions: HEK293, 0.3 to 1 uM
[12] = tested on: Mast/stem cell growth factor receptor Kit (Homo sapiens), P10721 [L576P]; assay: Inhibition of KIT L576P mutant assessed as residual activity at 10 uM relative to control
Mus musculus [13] = assay: Inhibition of LRRK2 in mouse assessed as inhibition of Ser910 autophosphorylation in brain at 100 mg/kg, ip by immunoblot method; assay type: functional, organism-based; parameters: dose 100 mg/kg
[14] = target: Leucine-rich repeat serine/threonine-protein kinase 2 (Mus musculus) (UniProt Q5S006); assay: Inhibition of LRRK2 in Swiss mouse 3T3 cells assessed as inhibition of Ser910 autophosphorylation after 90 mins by immunoblot method; assay type: cell-based; conditions: NIH3T3
[15] = target: SRSF protein kinase 1 (Homo sapiens) (UniProt Q96SB4); assay: Inhibition of SRPK1 assessed as residual activity at 1 uM
[16] = target: T1, Ephrin type-B receptor 3 (Homo sapiens) (UniProt P54753); assay: Inhibition of EPH-B3 assessed as residual activity at 10 uM; procedure, shortened: as §1
T1 sequence (whole entry): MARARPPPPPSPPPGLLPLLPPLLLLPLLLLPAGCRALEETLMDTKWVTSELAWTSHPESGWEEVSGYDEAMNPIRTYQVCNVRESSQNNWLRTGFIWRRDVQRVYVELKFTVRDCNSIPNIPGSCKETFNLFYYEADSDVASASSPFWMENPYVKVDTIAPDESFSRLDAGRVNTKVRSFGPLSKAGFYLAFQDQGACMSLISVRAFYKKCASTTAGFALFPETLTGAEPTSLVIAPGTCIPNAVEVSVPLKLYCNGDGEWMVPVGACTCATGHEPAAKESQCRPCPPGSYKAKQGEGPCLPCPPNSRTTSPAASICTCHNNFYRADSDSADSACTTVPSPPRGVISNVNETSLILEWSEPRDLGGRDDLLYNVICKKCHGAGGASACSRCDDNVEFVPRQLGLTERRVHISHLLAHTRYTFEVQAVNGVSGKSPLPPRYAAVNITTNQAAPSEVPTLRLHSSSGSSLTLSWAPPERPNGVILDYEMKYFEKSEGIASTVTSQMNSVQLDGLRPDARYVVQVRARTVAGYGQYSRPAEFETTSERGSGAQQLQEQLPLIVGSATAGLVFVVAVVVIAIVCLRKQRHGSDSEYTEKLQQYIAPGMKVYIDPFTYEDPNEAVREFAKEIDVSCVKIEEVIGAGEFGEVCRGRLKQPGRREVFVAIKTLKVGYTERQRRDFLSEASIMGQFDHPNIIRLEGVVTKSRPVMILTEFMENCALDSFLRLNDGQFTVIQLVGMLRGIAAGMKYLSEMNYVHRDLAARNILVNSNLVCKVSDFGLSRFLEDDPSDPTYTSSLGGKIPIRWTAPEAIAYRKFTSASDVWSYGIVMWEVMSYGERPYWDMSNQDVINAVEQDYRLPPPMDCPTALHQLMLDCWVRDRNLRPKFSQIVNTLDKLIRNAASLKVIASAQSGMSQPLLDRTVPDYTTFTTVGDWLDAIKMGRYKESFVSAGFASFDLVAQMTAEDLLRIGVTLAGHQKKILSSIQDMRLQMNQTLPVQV

[17] = target: Protein-tyrosine kinase 6 (Homo sapiens) (UniProt Q13882); assay: Inhibition of BRK assessed as residual activity at 10 uM
Procedure, shortened: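 Radioactivity-based enzymatic assay against a panel of 131 kinases (Dundee profiling). Activity remaining was measured with compound present at the stated concentration.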

[18] = target: Leukocyte tyrosine kinase receptor (Homo sapiens) (UniProt P29376); assay: Inhibition of LTK assessed as residual activity at 10 uM relative to control
[19] = target: Dual specificity protein kinase CLK3 (Homo sapiens) (UniProt P49761); assay: Inhibition of CLK3 assessed as residual activity at 10 uM relative to control; procedure, shortened: as §2
Brain = assay: AUClast in Swiss albino mouse brain at 10 mg/kg, po; assay type: ADME, organism-based; parameters: time 0 - last, dose 10 mg/kg, route oral; conditions: in vivo
Procedure, shortened: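 Male Swiss Albino mice, single dose given intravenously (1 mg/kg) or orally (10 mg/kg). Drug measured in plasma and brain, with AUClast taken for each. The brain/plasma ratio is based on AUClast, and oral bioavailability is derived from the IV and PO plasma data.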

[20] = target: Testis-specific serine/threonine-protein kinase 1 (Homo sapiens) (UniProt Q9BXA7); assay: Inhibition of TSSK1 assessed as residual activity at 1 uM
[21] = target: Leucine-rich repeat serine/threonine-protein kinase 2 (Mus musculus) (UniProt Q5S006); assay: Inhibition of LRRK2 in Swiss mouse 3T3 cells assessed as inhibition of Ser935 autophosphorylation after 90 mins by immunoblot method; assay type: cell-based; conditions: NIH3T3
[22] = target: Aurora kinase C (Homo sapiens) (UniProt Q9UQB9); assay: Inhibition of AURKC assessed as residual activity at 10 uM relative to control
[23] = target: Serine/threonine-protein kinase LATS2 (Homo sapiens) (UniProt Q9NRM7); assay: Inhibition of LATS2 assessed as residual activity at 10 uM relative to control
[24] = target: Ephrin type-A receptor 8 (Homo sapiens) (UniProt P29322); assay: Inhibition of EPHA8 assessed as residual activity at 10 uM relative to control; procedure, shortened: as §2

Sequence of Leucine-rich repeat serine/threonine-protein kinase 2 (Mus musculus) (Q5S006 whole entry): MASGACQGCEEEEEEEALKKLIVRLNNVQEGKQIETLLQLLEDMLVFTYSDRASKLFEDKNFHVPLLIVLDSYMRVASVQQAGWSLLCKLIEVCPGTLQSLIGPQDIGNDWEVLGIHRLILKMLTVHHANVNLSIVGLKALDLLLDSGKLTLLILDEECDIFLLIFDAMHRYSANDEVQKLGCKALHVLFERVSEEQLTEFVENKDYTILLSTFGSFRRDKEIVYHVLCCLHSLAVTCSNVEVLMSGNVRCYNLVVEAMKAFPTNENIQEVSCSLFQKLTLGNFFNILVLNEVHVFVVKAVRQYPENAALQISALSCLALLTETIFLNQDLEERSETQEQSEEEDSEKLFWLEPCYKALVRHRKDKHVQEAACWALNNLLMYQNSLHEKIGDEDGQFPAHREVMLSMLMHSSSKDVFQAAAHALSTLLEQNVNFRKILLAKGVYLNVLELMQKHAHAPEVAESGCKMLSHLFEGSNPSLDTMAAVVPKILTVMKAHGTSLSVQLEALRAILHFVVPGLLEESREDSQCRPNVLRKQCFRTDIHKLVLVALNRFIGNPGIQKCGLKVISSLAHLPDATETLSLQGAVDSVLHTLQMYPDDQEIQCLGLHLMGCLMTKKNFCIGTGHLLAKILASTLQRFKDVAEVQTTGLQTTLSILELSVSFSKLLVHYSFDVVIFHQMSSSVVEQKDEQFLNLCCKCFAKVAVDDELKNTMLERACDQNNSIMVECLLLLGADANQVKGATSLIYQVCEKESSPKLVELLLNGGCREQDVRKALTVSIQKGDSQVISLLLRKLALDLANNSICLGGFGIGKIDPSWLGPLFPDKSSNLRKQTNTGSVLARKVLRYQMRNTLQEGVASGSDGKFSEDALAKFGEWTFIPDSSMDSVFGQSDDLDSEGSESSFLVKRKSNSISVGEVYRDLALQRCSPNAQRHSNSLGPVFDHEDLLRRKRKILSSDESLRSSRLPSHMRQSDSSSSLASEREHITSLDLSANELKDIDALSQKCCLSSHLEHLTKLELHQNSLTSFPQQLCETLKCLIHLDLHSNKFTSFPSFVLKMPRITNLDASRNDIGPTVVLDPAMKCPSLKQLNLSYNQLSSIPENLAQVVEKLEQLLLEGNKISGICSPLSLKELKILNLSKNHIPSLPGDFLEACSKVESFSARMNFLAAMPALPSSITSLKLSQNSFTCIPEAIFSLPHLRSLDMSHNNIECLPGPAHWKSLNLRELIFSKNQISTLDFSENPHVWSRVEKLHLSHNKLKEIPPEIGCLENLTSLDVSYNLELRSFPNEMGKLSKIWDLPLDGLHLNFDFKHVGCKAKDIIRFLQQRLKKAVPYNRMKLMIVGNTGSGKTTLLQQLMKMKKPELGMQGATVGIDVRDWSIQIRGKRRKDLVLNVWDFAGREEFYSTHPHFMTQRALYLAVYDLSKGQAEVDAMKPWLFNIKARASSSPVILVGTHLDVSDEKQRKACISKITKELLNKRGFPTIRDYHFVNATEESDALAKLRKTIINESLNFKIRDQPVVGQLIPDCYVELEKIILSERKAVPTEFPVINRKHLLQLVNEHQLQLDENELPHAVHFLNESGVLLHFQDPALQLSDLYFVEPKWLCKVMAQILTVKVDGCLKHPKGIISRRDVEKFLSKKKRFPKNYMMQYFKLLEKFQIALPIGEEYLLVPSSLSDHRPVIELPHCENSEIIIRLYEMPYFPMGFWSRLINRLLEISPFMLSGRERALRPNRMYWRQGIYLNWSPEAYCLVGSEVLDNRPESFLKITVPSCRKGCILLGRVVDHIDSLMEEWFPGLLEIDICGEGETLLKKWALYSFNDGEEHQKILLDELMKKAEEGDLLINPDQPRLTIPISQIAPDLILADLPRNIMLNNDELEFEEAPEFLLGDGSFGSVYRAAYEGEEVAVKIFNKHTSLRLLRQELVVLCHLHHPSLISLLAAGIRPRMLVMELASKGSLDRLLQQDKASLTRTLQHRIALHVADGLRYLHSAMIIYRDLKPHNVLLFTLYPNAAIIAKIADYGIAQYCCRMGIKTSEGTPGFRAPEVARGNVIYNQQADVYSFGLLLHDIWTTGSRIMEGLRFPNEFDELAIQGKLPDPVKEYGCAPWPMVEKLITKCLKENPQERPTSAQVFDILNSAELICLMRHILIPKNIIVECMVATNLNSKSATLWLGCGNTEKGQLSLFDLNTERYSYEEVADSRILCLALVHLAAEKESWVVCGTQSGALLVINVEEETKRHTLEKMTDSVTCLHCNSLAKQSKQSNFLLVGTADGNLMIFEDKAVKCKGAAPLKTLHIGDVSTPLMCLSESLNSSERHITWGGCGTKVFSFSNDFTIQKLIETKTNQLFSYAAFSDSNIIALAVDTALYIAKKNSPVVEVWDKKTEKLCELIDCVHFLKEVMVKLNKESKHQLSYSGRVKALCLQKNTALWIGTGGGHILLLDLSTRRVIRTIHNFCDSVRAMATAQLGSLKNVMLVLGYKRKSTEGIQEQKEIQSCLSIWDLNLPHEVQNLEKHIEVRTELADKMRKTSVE
Sequence of Testis-specific serine/threonine-protein kinase 1 (Homo sapiens) (Q9BXA7 whole entry): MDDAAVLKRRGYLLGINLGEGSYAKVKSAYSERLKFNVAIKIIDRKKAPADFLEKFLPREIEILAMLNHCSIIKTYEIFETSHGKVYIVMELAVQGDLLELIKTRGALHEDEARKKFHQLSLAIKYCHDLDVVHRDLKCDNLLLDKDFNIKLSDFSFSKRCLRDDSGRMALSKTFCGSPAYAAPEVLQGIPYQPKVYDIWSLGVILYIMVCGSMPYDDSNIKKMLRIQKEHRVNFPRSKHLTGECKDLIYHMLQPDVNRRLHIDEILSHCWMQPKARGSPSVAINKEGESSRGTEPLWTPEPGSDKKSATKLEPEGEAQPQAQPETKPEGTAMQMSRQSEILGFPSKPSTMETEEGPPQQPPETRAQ
Sequence of Calcium/calmodulin-dependent protein kinase kinase 2 (Homo sapiens) (Q96RR4 2-588 limits assumed): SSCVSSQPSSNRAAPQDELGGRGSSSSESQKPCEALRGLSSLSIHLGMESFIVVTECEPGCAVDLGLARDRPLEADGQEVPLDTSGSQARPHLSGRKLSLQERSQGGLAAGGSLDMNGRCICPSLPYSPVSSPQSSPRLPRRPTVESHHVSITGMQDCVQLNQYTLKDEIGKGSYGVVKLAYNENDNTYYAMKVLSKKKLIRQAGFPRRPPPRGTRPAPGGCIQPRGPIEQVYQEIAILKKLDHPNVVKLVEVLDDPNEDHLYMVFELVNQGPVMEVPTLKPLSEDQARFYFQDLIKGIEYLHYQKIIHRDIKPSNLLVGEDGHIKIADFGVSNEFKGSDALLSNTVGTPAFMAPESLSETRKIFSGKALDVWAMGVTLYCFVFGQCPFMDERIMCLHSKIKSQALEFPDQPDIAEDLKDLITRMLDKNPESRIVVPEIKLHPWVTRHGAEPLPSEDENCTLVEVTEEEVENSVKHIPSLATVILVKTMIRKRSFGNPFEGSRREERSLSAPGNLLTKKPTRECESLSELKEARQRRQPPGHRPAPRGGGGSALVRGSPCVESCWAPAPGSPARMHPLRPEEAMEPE
Sequence of Leukocyte tyrosine kinase receptor (Homo sapiens) (P29376 whole entry): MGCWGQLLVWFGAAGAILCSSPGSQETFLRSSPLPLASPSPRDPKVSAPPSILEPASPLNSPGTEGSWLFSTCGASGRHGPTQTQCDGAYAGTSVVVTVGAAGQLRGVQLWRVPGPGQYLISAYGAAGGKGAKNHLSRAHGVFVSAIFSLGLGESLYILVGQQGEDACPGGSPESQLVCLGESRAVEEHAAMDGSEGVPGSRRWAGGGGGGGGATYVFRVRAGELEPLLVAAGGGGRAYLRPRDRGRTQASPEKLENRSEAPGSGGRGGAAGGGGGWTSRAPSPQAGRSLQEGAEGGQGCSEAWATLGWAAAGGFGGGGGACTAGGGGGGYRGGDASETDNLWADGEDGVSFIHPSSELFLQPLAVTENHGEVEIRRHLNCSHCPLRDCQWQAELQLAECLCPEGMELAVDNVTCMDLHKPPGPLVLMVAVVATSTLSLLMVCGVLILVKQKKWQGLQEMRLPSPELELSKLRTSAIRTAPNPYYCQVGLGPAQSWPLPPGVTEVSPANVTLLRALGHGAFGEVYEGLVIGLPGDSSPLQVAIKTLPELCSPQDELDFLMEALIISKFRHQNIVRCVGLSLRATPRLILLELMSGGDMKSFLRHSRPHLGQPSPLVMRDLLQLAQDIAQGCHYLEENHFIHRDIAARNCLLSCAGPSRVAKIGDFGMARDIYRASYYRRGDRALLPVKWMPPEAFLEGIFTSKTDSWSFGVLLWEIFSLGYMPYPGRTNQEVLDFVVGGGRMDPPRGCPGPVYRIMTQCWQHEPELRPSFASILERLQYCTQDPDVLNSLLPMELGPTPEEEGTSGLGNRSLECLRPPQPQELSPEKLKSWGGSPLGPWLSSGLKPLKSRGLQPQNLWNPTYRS
Sequence of Ribosomal protein S6 kinase alpha-1 (Homo sapiens) (Q15418 whole entry): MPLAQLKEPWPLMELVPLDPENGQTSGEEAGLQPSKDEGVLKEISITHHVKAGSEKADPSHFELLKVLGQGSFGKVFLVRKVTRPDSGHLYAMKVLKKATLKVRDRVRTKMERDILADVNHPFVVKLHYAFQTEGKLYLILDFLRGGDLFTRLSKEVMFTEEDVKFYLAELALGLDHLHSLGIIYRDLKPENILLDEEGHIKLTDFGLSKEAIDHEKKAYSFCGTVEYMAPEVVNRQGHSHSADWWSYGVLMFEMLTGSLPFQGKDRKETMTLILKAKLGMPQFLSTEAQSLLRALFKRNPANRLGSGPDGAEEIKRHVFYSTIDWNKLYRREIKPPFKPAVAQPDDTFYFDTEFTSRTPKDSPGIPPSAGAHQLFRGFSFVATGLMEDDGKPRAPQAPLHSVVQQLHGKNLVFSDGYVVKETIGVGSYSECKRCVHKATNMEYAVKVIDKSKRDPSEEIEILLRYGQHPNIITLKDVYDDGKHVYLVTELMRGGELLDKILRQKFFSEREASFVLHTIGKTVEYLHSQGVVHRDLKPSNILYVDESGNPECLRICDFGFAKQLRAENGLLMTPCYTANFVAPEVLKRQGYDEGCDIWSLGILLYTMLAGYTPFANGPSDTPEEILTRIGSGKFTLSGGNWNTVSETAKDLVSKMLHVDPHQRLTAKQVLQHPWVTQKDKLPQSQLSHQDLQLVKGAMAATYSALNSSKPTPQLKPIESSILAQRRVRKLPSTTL

Question: For O=C(Nc1cccnc1)c1cc(-c2ccnc(F)c2)ccc1OCc1ccccc1, which Activity [1] is on record?
Answer: Its Activity is 71%.

Question: What about the Activity [2] of the same compound?
Answer: The Activity was 65%.

Question: What about the Activity [3] of the same compound?
Answer: Its Activity is 118%.

Question: And the Activity [4]?
Answer: Its Activity is 71%.

Question: What about the Activity [5] of the same compound?
Answer: Its Activity is 40%.

Question: And the Activity [6]?
Answer: The Activity was 73%.

Question: What about the Activity [7] of the same compound?
Answer: Its Activity is 65%.

Question: What about the Activity [8] of the same compound?
Answer: The Activity was 69%.

Question: And the F (Mus musculus [9])?
Answer: Its F is 12.2%.

Question: And the Activity [10]?
Answer: The Activity was 113%.

Question: And the inhibition [11]?
Answer: The inhibition was “Active”.

Question: What about the Activity [12] of the same compound?
Answer: The Activity was 52%.

Question: And the inhibition (Mus musculus [13])?
Answer: Its inhibition is “inactive”.

Question: What about the inhibition [14] of the same compound?
Answer: Its inhibition is “Dose-dependent effect”.

Question: And the Activity [15]?
Answer: Its Activity is 61%.

Question: And the Activity [16]?
Answer: The Activity was 113%.

Question: And the Activity [17]?
Answer: Its Activity is 101%.

Question: And the Activity [18]?
Answer: Its Activity is 21%.

Question: And the Activity [19]?
Answer: The Activity was 58%.

Question: And the AUClast (Brain)?
Answer: Its AUClast is 1.5394 µg·h/mL.

Question: What about the Activity [20] of the same compound?
Answer: The Activity was 103%.

Question: And the inhibition [21]?
Answer: Its inhibition is “Dose-dependent effect”.

Question: And the Activity [22]?
Answer: The Activity was 75%.

Question: And the Activity [23]?
Answer: The Activity was 32%.

Question: And the Activity [24]?
Answer: Its Activity is 52%.
